Data set [1] deals with Human alphaherpesvirus 1. Nature of the data set: Antiviral activity against HSV1 virus infected in HEL cells assessed as inhibition of virus-induced cytopathic effect at 100 uM by MTS assay. Type of data set: functional, organism-based.
Data set [2] has as its system HeLa. Description: Cytotoxicity against human HeLa cells assessed as decrease in cell viability upto 100 uM by MTS assay. Format: functional, cell-based. A digest of the protocol:
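Uninfected HeLa host cells were tested up to 100 μM. CC50 is the concentration causing a 50% drop in cell viability by colorimetric formazan-based MTS assay. Alternatively, MCC is the minimal concentration giving microscopically detectable alteration of normal cell morphology.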
In general terms: Formazan colour is commonly taken as a measure of viable cells.

The subject of data set [3] is Human alphaherpesvirus 2. Nature of the data set: Antiviral activity against HSV2 virus infected in HEL cells assessed as inhibition of virus-induced cytopathic effect at 100 uM by MTS assay. Type of data set: functional, organism-based. In general terms: Cytopathic effects are the visible damage that an infection or toxin causes in cultured cells.
Data set [4] deals with Sindbis virus. Description: Antiviral activity against Sindbis virus infected in Vero cells assessed as inhibition of virus-induced cytopathic effect at 100 uM by MTS assay. Type of data set: functional, organism-based. A digest of the protocol: (§1)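 Vero cell monolayers were infected with the virus in cell-based CPE assays. EC50 is the concentration giving 50% inhibition of virus-induced cytopathic effect, scored visually or by MTS formazan colorimetric cell-viability read-out. The highest concentration tested was 100 μM for most compounds and lower for a few.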

Data set [5] deals with Punta Toro virus. Nature of the data set: Antiviral activity against Punta Toro virus infected in Vero cells assessed as inhibition of virus-induced cytopathic effect at 100 uM by MTS assay. Type of data set: functional, organism-based. A digest of the protocol:
as §1

Data set [6] concerns Respiratory syncytial virus. Nature of the data set: Antiviral activity against respiratory syncytial virus infected in HeLa cells assessed as inhibition of virus-induced cytopathic effect at 100 uM by MTS assay. Type of data set: functional, organism-based. A digest of the protocol: (§2)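 HeLa cells were infected with the virus, and compounds were tested up to 100 μM. EC50 is the concentration that halves virus-induced cytopathic effect, read by visual CPE scoring or by MTS formazan colorimetric viability measurement.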

Data set [7] concerns Mammalian orthoreovirus 1. Nature of the data set: Antiviral activity against Reovirus1 infected in Vero cells assessed as inhibition of virus-induced cytopathic effect at 100 uM by MTS assay. Format: functional, organism-based. A digest of the protocol: as §1
Data set [8] deals with Vero. Nature of the data set: Cytotoxicity against african green monkey Vero cells assessed as decrease in cell viability upto 100 uM by MTS assay. Format: cell-based. As to conditions: chlorocebus sabaeus.
Data set [9] concerns Coxsackievirus B4. Nature of the data set: Antiviral activity against Coxsackievirus B4 infected in HeLa cells assessed as inhibition of virus-induced cytopathic effect at 100 uM by MTS assay. Format: functional, organism-based. A digest of the protocol: as §2
Data set [10] can be described thus: Cytotoxicity against CRFK cells assessed as decrease in cell viability upto 100 uM by MTS assay. Format: cell-based, Felis catus. As to conditions: cat.
The subject of data set [11] is HEL. Nature of the data set: Cytotoxicity against HEL cells assessed as decrease in cell viability upto 100 uM by MTS assay. Format: cell-based. Conditions: human.
For data set [12], the system named is Human respirovirus 3. Nature of the data set: Antiviral activity against Parainfluenza 3 virus infected in Vero cells assessed as inhibition of virus-induced cytopathic effect at 100 uM by MTS assay. Format: functional, organism-based. A digest of the protocol:
as §1

Data set [13] has as its system Feline coronavirus. Nature of the data set: Antiviral activity against feline coronavirus infected in CRFK cells assessed as inhibition of virus-induced cytopathic effect at 100 uM by MTS assay. Format: functional, organism-based.
The subject of data set [14] is Coxsackievirus B4. Nature of the data set: Antiviral activity against Coxsackievirus B4 infected in Vero cells assessed as inhibition of virus-induced cytopathic effect at 100 uM by MTS assay. Type of data set: functional, organism-based. A digest of the protocol: as §1
Data set [15] has as its system MDCK. Description: Cytotoxicity against MDCK cells assessed as decrease in cell viability upto 100 uM by MTS assay. Format: cell-based, Canis lupus familiaris. As to conditions: dog.
The subject of data set [16] is Felid alphaherpesvirus 1. Description: Antiviral activity against feline herpes virus infected in CRFK cells assessed as inhibition of virus-induced cytopathic effect at 100 uM by MTS assay. Type of data set: functional, organism-based.
A short description of data set [17]: Cytotoxicity against MDCK cells assessed as decrease in cell viability by MTS assay. Type of data set: cell-based, Canis lupus familiaris. Conditions: dog. A digest of the protocol:
(§3)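 Uninfected host cells were exposed to compound. CC50 was taken as the concentration giving a 50% fall in cell viability, measured by a colorimetric formazan-based MTS assay.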

Data set [18] is described as follows: Cytotoxicity against CRFK cells assessed as decrease in cell viability by MTS assay. Format: cell-based, Felis catus. As to conditions: cat. A digest of the protocol: as §3
Data set [19] deals with Coxsackievirus B4. Nature of the data set: Antiviral activity against Coxsackievirus B4 infected in Vero cells assessed as inhibition of virus-induced cytopathic effect by MTS assay. Type of data set: functional, organism-based. Conditions: Enterovirus B. A digest of the protocol:
(§4)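 Vero cell monolayers infected with Coxsackie B4 virus or Punta Toro virus, with test compounds at up to 100 μM. EC50 is the concentration giving 50% inhibition of virus-induced cytopathic effect (CPE), scored visually or from cell viability by the colorimetric formazan-based MTS assay.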

Data set [20] can be described thus: Cytotoxicity against MDCK cells assessed as alteration in cell morphology by MTS assay. Type of data set: cell-based, Canis lupus familiaris. As to conditions: dog. A digest of the protocol:
(§5)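 Uninfected host cells were exposed to compound and examined under the microscope. MCC was the minimal compound concentration causing a microscopically detectable change in normal cell morphology.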

Data set [21] relates to Punta Toro virus. Description: Antiviral activity against Punta Toro virus infected in Vero cells assessed as inhibition of virus-induced cytopathic effect by MTS assay. Type of data set: functional, organism-based. A digest of the protocol:
as §4

A short description of data set [22]: Cytotoxicity against HEL cells assessed as alteration in cell morphology by MTS assay. Conditions: human. Format: cell-based. A digest of the protocol:
(§6)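 Uninfected host cells (HEL or HeLa) exposed to compounds […]. The minimal cytotoxic concentration (MCC) is the lowest concentration causing a microscopically detectable change in normal cell morphology. CC50 is the concentration giving a 50% fall in cell viability by the colorimetric formazan-based MTS assay.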

Data set [23] has as its system HeLa. Description: Cytotoxicity against human HeLa cells assessed as alteration in cell morphology by MTS assay. Format: functional. A digest of the protocol:
as §6

Data set [24] can be described thus: Cytotoxicity against african green monkey Vero cells assessed as alteration in cell morphology by MTS assay. Type of data set: cell-based. Conditions: chlorocebus sabaeus. A digest of the protocol:
as §5

The structures appear in SMILES notation. Active and inactive are the calls of the source. The rule behind the calls is not given here.

Turning to `CC(=O)Nc1ccc(S(=O)(=O)N(CCO)Cn2ccc(=O)[nH]c2=O)cc1`, the outcome in data set [1], in data set [2], in data set [3], in data set [4], in data set [5] and in [6] was inactive. The outcome in data set [7], in data set [9], in data set [12], in data set [13], in data set [14] and in [16] was inactive. The Activity result in [8], in [10], in data set [11] and in data set [15] was “Not Active” each time.
As a reminder, the CC50 is the concentration giving 50% cytotoxicity. As usually defined, the EC50 is the concentration needed to bring the measured effect to its halfway point. In the case of `CC(C)(C)C(=O)OCCN(Cn1cc(F)c(=O)[nH]c1=O)S(=O)(=O)c1cccc([N+](=O)[O-])c1`, the result in data set [1], in data set [2], in data set [3], in data set [4], in data set [6] and in [7] was inactive. The result in data set [9], in [12], in data set [13] and in [16] was inactive. Besides, the CC50 in data set [17] was above 100 µM; in [18], 95 µM. The EC50 in [19] and in data set [21] was 100 µM in each case. The Activity entry in [11] is given as “Not Active”. The MCC in [20] was at least 100 µM.
Take `NC(=O)c1ncn([C@@H]2O[C@H](CO)[C@@H](O)[C@H]2O)n1` [RIBAVIRIN]: in data set [17], the CC50 was above 100 µM. The MCC is above 250 µM in data set [22], above 250 µM in data set [23], 100 µM in [20] and above 250 µM in [24].
For the molecule `Cc1cn(CN(CCOC(=O)C(C)(C)C)S(=O)(=O)c2ccccc2[N+](=O)[O-])c(=O)[nH]c1=O`, the result in [1], in data set [2], in [3], in data set [4], in [6] and in data set [7] was inactive. Further, the outcome in data set [9], in data set [12], in data set [13] and in data set [16] was inactive. For the same molecule, the EC50 in [19] and in data set [21] was 100 µM throughout. For the same molecule, the Activity result in data set [10], in data set [11] and in data set [15] was “Not Active” each time.

(Values after ChEMBL document CHEMBL1144203, “Synthesis and antiviral evaluation of acyclic azanucleosides developed from sulfanilamide as a lead structure” (Bioorg Med Chem, 2008).)
